Screening data (PubChem BioAssay)
STAT3 act = STAT3 signaling activation. U3A cells, IL-6 STAT3-luciferase reporter, luminescence; 100% = signal with IL-6 EC80 alone. activation (% of control), % at 5.6 µM. 0.91% of 190,000 active. AID 871;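 active = activation above the screen-wide mean of compound activation plus 3 SD, cut at about 130% in these data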;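 note: 0% = background luminescence of wells with medium and substrate only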
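Detection: reporter luminescence signal / Assay system: STAT1-lacking human U3A cells, STAT3 luciferase reporter / Incubation: compound pre-incubation 1 h before IL-6, then 6 h stimulation at 37 °C / Control set: IL-6-only high control / Read-out: % activation relative to IL-6 control / Probe or stimulus: Interleukin-6, 33 ng/mL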
NF-kB neuron act = NF-kB expression increase, human neuronal cells; NF-kB reporter expression; hits give high values; fold change at 12.5 µM; 1.6% of 190,000 active; in the data active = fold change above about 3.3
STAT3 blocker = STAT3 signaling inhibition; U3A cells, IL-6 STAT3-luciferase reporter, luminescence; host cell line lacks STAT1; inhibition, % at 5.5 µM; 0.89% of 190,000 active; AID 862;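 active = inhibition above the mean inhibition across all screened compounds plus 3 SD, cut at about 44% in these data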;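 note: 0% = DMSO only wells and 100% = 100 µM nifuroxazide control wells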
STAT1 inh = STAT1 signaling inhibition; NIH 3T3 STAT1-luciferase reporter, IFN-gamma, luminescence; inhibition, % at 5.5 µM; 0.35% of 200,000 active; AID 920;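 active = inhibition above a set limit, the mean inhibition across all tested compounds plus 3 SD, cut at about 34% in these data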;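 note: 0% = IFN-gamma with DMSO and 100% = IFN-gamma with 300 µM nifuroxazide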
STAT1 act = activators of IFN-gamma induced STAT1 signaling; NIH 3T3 STAT1-luciferase reporter, luminescence; 100% = IFN-gamma alone, no compound; activation (% of control), % at 5.5 µM; 2.6% of 200,000 active;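 active = activation above the screen-wide mean activation plus 3 SD, cut at about 130% in these data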;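 note: raw ratio to IFN-gamma control signal so 100% means no change and 0% no light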
APP 5'UTR act = activates APP 5'UTR luciferase reporter | activation, % at 2 µM | SH-SY5Y APP 5'UTR luciferase reporter, luminescence; zero percent = DMSO vehicle wells | 1% of 190,000 active | AID 1276;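 active = activation above a set limit, based on mean plus 3 SD of controls, cut at about 140% in these data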
Numbers without * were called inactive; . = no result given. The list is not random: actives were taken first. Their share in the collection is about 5.1%.

SMILES | STAT3 act | NF-kB neuron act | STAT3 blocker | STAT1 inh | STAT1 act | APP 5'UTR act
COc1ccc(C2=NN(S(C)(=O)=O)C(c3ccc4nccnc4c3)C2)cc1 (stereo unspecified) | 109 | 2.2 | -14 | -40 | 136* | 41
N/C(=N\OC(=O)COc1ccccc1)c1ccc(Cl)cc1 | 102 | 1.5 | -8 | -13 | 111 | 15
O=C(CNC(=O)C12CC3CC(CC(C3)C1)C2)N1CCN(S(=O)(=O)/C=C/c2ccccc2)CC1 | 85 | 0.95 | 22 | -6 | 105 | 4
O=C(Nc1ccccc1)N1CCN(c2nc3ccccc3s2)CC1 | 69 | 1.1 | 40 | 0 | 100 | 9
COc1ccc(/C=N/NC(N)=S)cc1OC(=O)c1cccc2ccccc12 | 95 | 0.91 | 15 | -36 | 130* | 19
COc1ccccc1CCc1nnc(CCC(=O)N(C)Cc2cccc3ncccc23)o1 | 98 | 1.1 | 5 | 6 | 93 | 9
O=C(Nc1cc2c(cc1Cl)OCCCO2)c1ccccc1 | 92 | 2.8 | 15 | -36 | 133* | 65
O=C(/C=C/c1ccc2c(c1)OCO2)Nc1ccc(Cl)cn1 | 77 | 3 | 31 | -32 | 132* | 162*
CCn1ncc(C(=O)Nc2cccc(Cl)c2)c1C | 115 | 2.4 | -17 | -47 | 144* | 86
CC1(C)Oc2ccc(NC(=O)c3ccco3)cc2O1 | 86 | 3 | 20 | -31 | 129* | 116
Cc1ccc(-c2nn(-c3ccccc3)cc2/C=N/NC(=O)c2ccncc2)o1 | 83 | 2.6 | 22 | -31 | 127 | 158*
CN(C)S(=O)(=O)N1CCCC(C(=O)c2ccc(C(F)(F)F)cc2)C1 (stereo unspecified) | 103 | 0.95 | 4 | 2 | 96 | -4
Cc1ccccc1OCCC(=O)OCC(=O)Nc1cc(S(=O)(=O)N2CCOCC2)ccc1Cl | 99 | 1.1 | 2 | -6 | 104 | 21
Cc1cc(NC(=O)CSC2=Nc3ccccc3C3=NC(Cc4ccccc4)C(=O)N23)n[nH]1 (stereo unspecified) | 99 | 1.2 | 5 | -2 | 102 | -9
Cn1c(Sc2ccc(Br)cc2)c(C=O)c2ccccc21 | 157* | 0.76 | -49 | 16 | 87 | 2
Cc1cc(C)nc(NS(=O)(=O)c2ccc(NC(=O)c3cccs3)cc2)n1 | 107 | 0.99 | -7 | 3 | 93 | -9
O=C(CNC(=O)c1ccccc1)N/N=C/c1cn[nH]c1-c1ccccc1 | 101 | 1.2 | -4 | 2 | 100 | 1
COc1ccc(N=Cc2nc(-c3ccco3)oc2O)cc1 | 101 | 2.4 | 2 | -39 | 136* | 26
COC(=O)c1ccccc1NC1CC(=O)N(c2c(C)cccc2C)C1=O (stereo unspecified) | 106 | 1.1 | -9 | -1 | 101 | 9
COCCNc1c(-c2ccc(OC)c(OC)c2)nc2ccc(Cl)cn12 | 83 | 0.87 | 24 | 5 | 94 | 2
C/C(=N\NC(=O)C(=O)Nc1cccc(C(F)(F)F)c1)c1ccc(Cl)s1 | 78 | 1.3 | 28 | 5 | 95 | 12
Cc1nc(-c2ccccc2O)n(-c2ccccc2)n1 | 98 | 0.83 | 7 | 5 | 96 | 10
O=C(Nc1cc2c(cc1Cl)OCCCO2)c1ccco1 | 102 | 2.4 | 2 | -53 | 146* | 50
CC1=NN(C(N)=S)C(=O)C1N=Nc1ccccc1 (stereo unspecified) | 99 | 1.7 | 5 | -34 | 130* | 12
Cc1ccc(NC(=O)Nc2ccccc2CC[N+](=O)[O-])cc1 | 133* | 1.2 | -30 | -3 | 102 | 19
SMILES | STAT3 act | NF-kB neuron act | STAT3 blocker | STAT1 inh | STAT1 act | APP 5'UTR act
O=C(CNc1ccccc1OC(F)F)N1CCc2ccccc21 | 101 | 3.2 | 2 | -49 | 143* | 92
COc1ccc(OCC(=O)Nc2nc3ccccc3[nH]2)cc1 | 99 | 2.2 | 5 | -7 | 106 | 50
COc1cnc(SCCC(F)=C(F)F)[nH]c1=O | 100 | 1.1 | 2 | 5 | 96 | -3
CCC(C)(C)NC(=O)c1cc(S(=O)(=O)N2CCCCC2)ccc1N1CCOCC1 | 112 | 1 | -13 | -3 | 103 | 14
CC(=O)c1ccc(NC(=O)CN2C(=O)/C(=C/C=C/c3ccccc3)SC2=S)cc1 | 103 | 0.98 | -4 | -11 | 110 | 16
CCOC(=O)C(=CNc1cc(C)nn1C(C)(C)C)C(=O)OCC | 105 | 0.86 | 0 | 15 | 86 | .
